Assay results as given in ChEMBL document CHEMBL5058577, “EUbOPEN Chemogenomics Library 2 (Multiplex)” (2022).

Tested on: U2OS
Assay: Multiplex assay against U2OS
Format: toxicity, cell-based
Conditions: human
How it was run: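 Imaging took place on a CQ1 microscope at 37°C and 5% CO2 once compound had been added to live cells stained at seeding with Hoechst33342, BioTracker Green Microtubule Cytoskeleton Dye, MitoTracker Red and Annexin V Alexa Fluor 680. CellPathfinder machine-learning gating classed cells as Hoechst high-intensity objects or normal cells, classed normal cells as having healthy, pyknosed or fragmented nuclei, and classed pyknosed cells as mitotic or apoptotic. Tubulin, mitochondrial-mass and membrane-permeability phenotypes are per cents of the healthy-nucleus cells.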

[1] = 12 h, 1 µM, compound concentration 1 uM, replicate 1
[2] = 12 h, 1 µM, compound concentration 1 uM, replicate 2
[3] = 12 h, 10 µM, compound concentration 10 uM, replicate 1
[4] = 12 h, 10 µM, compound concentration 10 uM, replicate 2
[5] = 24 h, 1 µM, compound concentration 1 uM, replicate 1
[6] = 24 h, 1 µM, compound concentration 1 uM, replicate 2
[7] = 24 h, 10 µM, compound concentration 10 uM, replicate 1
[8] = 24 h, 10 µM, compound concentration 10 uM, replicate 2
[9] = 48 h, 1 µM, compound concentration 1 uM, replicate 1
[10] = 48 h, 1 µM, compound concentration 1 uM, replicate 2
[11] = 48 h, 10 µM, compound concentration 10 uM, replicate 1
[12] = 48 h, 10 µM, compound concentration 10 uM, replicate 2

C[C@@H]1C[C@H]2[C@@H]3CCC4=CC(=O)C=C[C@]4(C)[C@@]3(F)[C@@H](O)C[C@]2(C)[C@@]1(O)C(=O)CO [DEXAMETHASONE]
Population Apoptotic (%) [1]: 77% | Population Fragmented Nuclei (%) [1]: 21% | Population Healthy Nuclei (%) [1]: 70% | Population Hoechst High Intensity Objects (%) [1]: 2% | Population Membrane Permeable-Phenotype (%) [1]: 2% | Population Mitochondria Different-Phenotype (%) [1]: 0% | Population Mitotic Cells (%) [1]: 22% | Population Normal (%) [1]: 97% | Population Pyknosed Nuclei (%) [1]: 7% | Population Tubulin-Different-Phenotype (%) [1]: 1% | Total Cell Count [1]: 238 | Population Apoptotic (%) [2]: 80% | Population Fragmented Nuclei (%) [2]: 20% | Population Healthy Nuclei (%) [2]: 75% | Population Hoechst High Intensity Objects (%) [2]: 0% | Population Membrane Permeable-Phenotype (%) [2]: 4% | Population Mitochondria Different-Phenotype (%) [2]: 1% | Population Mitotic Cells (%) [2]: 20% | Population Normal (%) [2]: 99% | Population Pyknosed Nuclei (%) [2]: 4% | Population Tubulin-Different-Phenotype (%) [2]: 3% | Total Cell Count [2]: 124 | Population Apoptotic (%) [3]: 80% | Population Fragmented Nuclei (%) [3]: 20% | Population Healthy Nuclei (%) [3]: 69% | Population Hoechst High Intensity Objects (%) [3]: 2% | Population Membrane Permeable-Phenotype (%) [3]: 6% | Population Mitochondria Different-Phenotype (%) [3]: 1% | Population Mitotic Cells (%) [3]: 19% | Population Normal (%) [3]: 97% | Population Pyknosed Nuclei (%) [3]: 9% | Population Tubulin-Different-Phenotype (%) [3]: 2% | Total Cell Count [3]: 319 | Population Apoptotic (%) [4]: 84% | Population Fragmented Nuclei (%) [4]: 16% | Population Healthy Nuclei (%) [4]: 76% | Population Hoechst High Intensity Objects (%) [4]: 0% | Population Membrane Permeable-Phenotype (%) [4]: 7% | Population Mitochondria Different-Phenotype (%) [4]: 2% | Population Mitotic Cells (%) [4]: 15% | Population Normal (%) [4]: 100% | Population Pyknosed Nuclei (%) [4]: 7% | Population Tubulin-Different-Phenotype (%) [4]: 3% | Population Apoptotic (%) [5]: 96% | Population Fragmented Nuclei (%) [5]: 19% | Population Healthy Nuclei (%) [5]: 71% | Population Hoechst High Intensity Objects (%) [5]: 2% | Population Membrane Permeable-Phenotype (%) [5]: 4% | Population Mitochondria Different-Phenotype (%) [5]: 2% | Population Mitotic Cells (%) [5]: 4% | Population Normal (%) [5]: 97% | Population Pyknosed Nuclei (%) [5]: 8% | Population Tubulin-Different-Phenotype (%) [5]: 2% | Total Cell Count [5]: 288 | Population Apoptotic (%) [6]: 90% | Population Fragmented Nuclei (%) [6]: 18% | Population Healthy Nuclei (%) [6]: 73% | Population Membrane Permeable-Phenotype (%) [6]: 6% | Population Mitochondria Different-Phenotype (%) [6]: 0% | Population Mitotic Cells (%) [6]: 9% | Population Pyknosed Nuclei (%) [6]: 7% | Population Tubulin-Different-Phenotype (%) [6]: 4% | Population Apoptotic (%) [7]: 82% | Population Fragmented Nuclei (%) [7]: 17% | Population Healthy Nuclei (%) [7]: 74% | Population Hoechst High Intensity Objects (%) [7]: 1% | Population Membrane Permeable-Phenotype (%) [7]: 6% | Population Mitochondria Different-Phenotype (%) [7]: 0% | Population Mitotic Cells (%) [7]: 17% | Population Normal (%) [7]: 98% | Population Pyknosed Nuclei (%) [7]: 7% | Population Tubulin-Different-Phenotype (%) [7]: 2% | Total Cell Count [7]: 378 | Population Apoptotic (%) [8]: 75% | Population Fragmented Nuclei (%) [8]: 14% | Population Healthy Nuclei (%) [8]: 79% | Population Hoechst High Intensity Objects (%) [8]: 0% | Population Mitochondria Different-Phenotype (%) [8]: 2% | Population Mitotic Cells (%) [8]: 25% | Population Normal (%) [8]: 99% | Population Pyknosed Nuclei (%) [8]: 5% | Total Cell Count [8]: 219 | Population Apoptotic (%) [9]: 84% | Population Fragmented Nuclei (%) [9]: 20% | Population Healthy Nuclei (%) [9]: 72% | Population Hoechst High Intensity Objects (%) [9]: 1% | Population Membrane Permeable-Phenotype (%) [9]: 1% | Population Mitochondria Different-Phenotype (%) [9]: 1% | Population Mitotic Cells (%) [9]: 16% | Population Normal (%) [9]: 98% | Population Pyknosed Nuclei (%) [9]: 6% | Population Tubulin-Different-Phenotype (%) [9]: 0% | Total Cell Count [9]: 391 | Population Apoptotic (%) [10]: 71% | Population Fragmented Nuclei (%) [10]: 17% | Population Healthy Nuclei (%) [10]: 74% | Population Hoechst High Intensity Objects (%) [10]: 2% | Population Membrane Permeable-Phenotype (%) [10]: 3% | Population Mitochondria Different-Phenotype (%) [10]: 3% | Population Mitotic Cells (%) [10]: 28% | Population Normal (%) [10]: 97% | Population Pyknosed Nuclei (%) [10]: 7% | Population Tubulin-Different-Phenotype (%) [10]: 4% | Total Cell Count [10]: 186 | Population Apoptotic (%) [11]: 92% | Population Fragmented Nuclei (%) [11]: 14% | Population Healthy Nuclei (%) [11]: 77% | Population Hoechst High Intensity Objects (%) [11]: 2% | Population Membrane Permeable-Phenotype (%) [11]: 4% | Population Mitochondria Different-Phenotype (%) [11]: 1% | Population Mitotic Cells (%) [11]: 7% | Population Normal (%) [11]: 97% | Population Pyknosed Nuclei (%) [11]: 8% | Population Tubulin-Different-Phenotype (%) [11]: 1% | Total Cell Count [11]: 497 | Population Apoptotic (%) [12]: 86% | Population Fragmented Nuclei (%) [12]: 16% | Population Healthy Nuclei (%) [12]: 76% | Population Membrane Permeable-Phenotype (%) [12]: 5% | Population Mitochondria Different-Phenotype (%) [12]: 0% | Population Mitotic Cells (%) [12]: 13% | Population Pyknosed Nuclei (%) [12]: 7% | Total Cell Count [12]: 294
